For one test, the target named is T1, P450BM3 variant FL#62 (Priestia megaterium, UniProt P14779, A181T/A185V/A198V/A291V/A83V/E253G/F206C/F82S/F88A/H237Q/L354V/P143S/R256S/S227R/T176I/V79A).
T1 sequence (P14779 1-1049 V79A/F82S/A83V/F88A/P143S/T176I/A181T/A185V/A198V/F206C/S227R/H237Q/E253G/R256S/A291V/L354V): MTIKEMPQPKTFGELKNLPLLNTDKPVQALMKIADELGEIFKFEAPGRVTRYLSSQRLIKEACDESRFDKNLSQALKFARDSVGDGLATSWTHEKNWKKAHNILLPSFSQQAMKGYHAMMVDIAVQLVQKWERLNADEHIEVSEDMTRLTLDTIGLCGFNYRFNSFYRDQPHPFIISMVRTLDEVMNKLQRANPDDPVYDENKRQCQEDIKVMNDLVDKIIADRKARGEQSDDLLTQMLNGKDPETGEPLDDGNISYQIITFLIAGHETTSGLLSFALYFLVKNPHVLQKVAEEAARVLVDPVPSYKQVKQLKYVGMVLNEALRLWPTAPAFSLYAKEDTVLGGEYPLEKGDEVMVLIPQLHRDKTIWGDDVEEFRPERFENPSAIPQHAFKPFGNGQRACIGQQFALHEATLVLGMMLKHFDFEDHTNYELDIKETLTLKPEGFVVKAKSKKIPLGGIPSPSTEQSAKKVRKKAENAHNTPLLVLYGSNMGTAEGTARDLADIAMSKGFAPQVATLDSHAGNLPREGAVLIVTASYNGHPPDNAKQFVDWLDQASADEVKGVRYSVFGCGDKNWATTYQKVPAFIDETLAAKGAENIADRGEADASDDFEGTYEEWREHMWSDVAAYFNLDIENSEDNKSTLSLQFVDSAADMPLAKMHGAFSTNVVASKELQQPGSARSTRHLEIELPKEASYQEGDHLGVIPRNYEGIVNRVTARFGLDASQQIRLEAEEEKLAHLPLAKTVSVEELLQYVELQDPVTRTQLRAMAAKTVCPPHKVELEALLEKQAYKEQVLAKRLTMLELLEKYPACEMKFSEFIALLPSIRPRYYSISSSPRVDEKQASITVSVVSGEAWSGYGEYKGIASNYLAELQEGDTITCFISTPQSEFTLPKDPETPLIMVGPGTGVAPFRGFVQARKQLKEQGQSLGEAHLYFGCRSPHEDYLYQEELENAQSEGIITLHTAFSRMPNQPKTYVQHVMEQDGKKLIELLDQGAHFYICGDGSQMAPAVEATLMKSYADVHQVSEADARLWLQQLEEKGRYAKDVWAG
As to the kind of experiment: Heme spin shift binding of MCL to P450 variant FL#62. Details: species or system Bacillus megaterium. In outline:
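Purified P450 (3 μM) in 50 mM potassium phosphate, pH 8.0, titrated with test compound (5–2000 μM) from a 50 mM ethanol stock. A difference spectrum (350–500 nm) was taken at each step. Absorbance change at 390/420 nm (high/low spin) was plotted against concentration, with KD from a nonlinear 1:1 binding fit. At least triplicate, room temperature.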

The test system of test [1] is AML04 primary AML specimen. The test is described as follows: Cell viability of primary AML specimen AML04. Format: cell-based. As to conditions: Homo sapiens, read-out: AML04 LC50. In outline:
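Primary AML samples came from consenting donors. Live mononuclear cells were isolated on a Ficoll-Paque density gradient and cryopreserved, with 40–70% viability after thawing. Cells were kept at 37 °C, humidified, 5% CO2.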

The subject of a further test is M9-ENL1 cells. As to the kind of experiment: Cell viability of M9-ENL1 cells, Annexin V / 7-AAD flow cytometry. Type of test: cell-based, human. As to conditions: 20 μM, 24 h.

As a reminder, the Kd is the equilibrium constant for the complex coming apart.

For the compound `C=C1C(=O)O[C@H]2[C@H]1CCC(C)=C1CC[C@@](C)(O)[C@@H]12` [MCL, micheliolide], the equilibrium dissociation constant (Kd) at P450BM3 variant FL#62 is 61 ± 3 µM. Further, in test [1], the CC50 was 22.1 µM. In addition, the “reduction in cell viability” value in the test with M9-ENL1 cells came to 50%.
